Source: ChEMBL document CHEMBL1132437, “Synthesis and antimicrobial activity of 4H-4-oxoquinolizine derivatives: consequences of structural modification at the C-8 position” (1999)
≈ marks a conversion by molar mass, not a printed value.

Tests used:
[1] = system: Streptococcus pyogenes; assay: In vitro antibacterial activity against gram positive Streptococcus pyogenes 930; type: functional
In short: (§1)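 Agar dilution MIC determination following the National Committee for Clinical Laboratory Standards recommendations.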

[2] = system: Burkholderia cepacia; assay: In vitro antibacterial activity against gram negative Pseudomonas cepacia 2961; type: functional; in short: as §1
[3] = system: Escherichia coli; assay: In vitro antibacterial activity against gram negative Escherichia coli KNK 437; type: functional; in short: as §1
[4] = system: Pseudomonas aeruginosa; assay: In vitro antibacterial activity against Gram-negative Pseudomonas aeruginosa 5007; type: functional; in short: as §1
[5] = system: Staphylococcus aureus; assay: In vitro antibacterial activity against gram-positive Staphylococcus aureus NCTC 10649M; type: functional; in short: as §1
[6] = system: Staphylococcus aureus; assay: In vivo efficacy against Staphylococcus aureus NCTC 10649M in mouse; type: functional
In short: (§2)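 Mouse protection model: mice infected intravenously with 100-fold LD50 of the organism. Compound given by subcutaneous injection or oral gavage at 1 and 5 h after infection, over a dose range. Deaths tracked for 7 days post-inoculation. ED50 is the dose giving 50% survival of treated mice over the trial.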

[7] = system: Enterococcus faecium; assay: In vitro antibacterial activity against gram-positive Enterococcus faecium ATCC 8043; type: functional; in short: as §1
[8] = system: Escherichia coli; assay: In vivo efficacy against Escherichia coli JUHL in mouse protection test after subcutaneous administration; type: functional; conditions: Escherichia coli, sc; read-out: ED50; in short: as §2
[9] = system: Pseudomonas aeruginosa; assay: In vitro antibacterial activity against gram negative P. aeruginosa DPHP 5263; type: functional; in short: as §1
[10] = system: Staphylococcus aureus; assay: In vitro antibacterial activity against gram-positive Staphylococcus aureus 1775; type: functional; in short: as §1
[11] = system: Streptococcus pneumoniae; assay: In vivo efficacy against Streptococcus pneumoniae ATCC 6303 in mouse protection test after s.c. administration.; type: functional; conditions: Streptococcus pneumoniae, sc; read-out: ED50; in short: as §2
[12] = system: Mus musculus; assay: In vivo efficacy against Streptococcus pneumoniae ATCC 6303 in mouse protection test after administration by oral gavage; type: functional; in short: as §2
[13] = system: Mus musculus; assay: In vivo efficacy against Staphylococcus aureus NCTC 10649M in mouse protection test
[14] = system: Staphylococcus aureus; assay: In vivo efficacy against Staphylococcus aureus NCTC 10649M in mouse protection test after p.o. administration.; type: functional; conditions: Staphylococcus aureus, po; read-out: ED50; in short: as §2
[15] = system: Escherichia coli; assay: In vivo efficacy against Escherichia coli JUHL in mouse protection test after p.o. administration.; type: functional; conditions: Escherichia coli, po; read-out: ED50; in short: as §2
[16] = system: Pseudomonas aeruginosa; assay: In vivo efficacy against Pseudomonas aeruginosa 5007 in mouse protection test after administration by oral gavage; type: functional; conditions: Pseudomonas aeruginosa, po; read-out: ED50; in short: as §2
[17] = system: Pseudomonas aeruginosa; assay: In vivo efficacy against Pseudomonas aeruginosa 5007 in mouse protection test after subcutaneous administration; type: functional; conditions: Pseudomonas aeruginosa, sc; read-out: ED50; in short: as §2
[18] = system: Mus musculus; assay: IIn vivo efficacy against Escherichia coli JUHL in mouse protection test after administration by oral gavage; type: functional; in short: as §2
[19] = Streptococcus pyogenes, read-out: MIC
[20] = Burkholderia cepacia, read-out: MIC
[21] = Escherichia coli, read-out: MIC
[22] = Pseudomonas aeruginosa, read-out: MIC
[23] = Staphylococcus aureus, NCTC 10649, read-out: MIC
[24] = Staphylococcus aureus, read-out: ED50
[25] = Enterococcus faecium, ATCC 8043, read-out: MIC
[26] = Pseudomonas aeruginosa, DPHP 5263, read-out: MIC
[27] = Staphylococcus aureus, read-out: MIC

| Compound | MIC [1, 19] [µg/mL] | MIC [2, 20] [µg/mL] | MIC [3, 21] [µg/mL] | MIC [4, 22] [µg/mL] | MIC [5, 23] [µg/mL] | ED50 [6, 24] [mg/kg] | MIC [7, 25] [µg/mL] | ED50 [8] [mg/kg] | MIC [9, 26] [µg/mL] | MIC [10, 27] [µg/mL] | ED50 [11] [mg/kg] | ED50 [12] [mg/kg] | ED50 [13] [mg/kg] | ED50 [14] [mg/kg] | ED50 [15] [mg/kg] | ED50 [16] [mg/kg] | ED50 [17] [mg/kg] | other results |
| --- | --- | --- | --- | --- | --- | --- | --- | --- | --- | --- | --- | --- | --- | --- | --- | --- | --- | --- |
| Cc1c(N2CCCO2)c(F)cn2c(=O)c(C(=O)O)cc(C3CC3)c12 | 6.2 (≈ 18.7 µM) | 6.2 (≈ 18.7 µM) | 6.2 (≈ 18.7 µM) | 6.2 (≈ 18.7 µM) | 0.78 (≈ 2.35 µM) | > 12 | 3.1 (≈ 9.33 µM) | > 5 | > 100 | > 100 |  |  |  |  |  |  |  |  |
| Cc1c(N2C[C@@H](N)[C@H](C3CC3)C2)c(F)cn2c(=O)c(C(=O)O)cc(C3CC3)c12 (stereo in doubt) |  |  |  |  |  |  |  | 3.4 |  |  | 8 | 25 | 1.5 | 10.9 | 10 | > 50 | > 32 | MIC [1]: 0.05 µg/mL (≈ 0.13 µM); MIC [2]: 1.56 µg/mL (≈ 4.05 µM); MIC [3]: 0.2 µg/mL (≈ 0.519 µM); MIC [4]: 0.39 µg/mL (≈ 1.01 µM); MIC [5]: 0.05 µg/mL (≈ 0.13 µM); MIC [7]: 0.1 µg/mL (≈ 0.259 µM); MIC [9]: 3.1 µg/mL (≈ 8.04 µM); MIC [10]: 0.78 µg/mL (≈ 2.02 µM) |
| Cc1c(N2C[C@@H]3CCCC[C@]3(CN)C2)c(F)cn2c(=O)c(C(=O)O)cc(C3CC3)c12 | 0.02 (≈ 0.0484 µM) | 3.1 (≈ 7.5 µM) | 1.56 (≈ 3.77 µM) | 3.1 (≈ 7.5 µM) | 0.002 (≈ 0.00484 µM) | 1.8 | 0.02 (≈ 0.0484 µM) | > 5 | 50 (≈ 121 µM) | 0.2 (≈ 0.484 µM) |  |  |  | 17.7 | > 20 | > 50 | > 32 |  |
| Cc1c(N2C[C@H](C3CC3)[C@@H](N)C2)c(F)cn2c(=O)c(C(=O)O)cc(C3CC3)c12 | 0.1 (≈ 0.259 µM) | 1.56 (≈ 4.05 µM) | 0.2 (≈ 0.519 µM) | 0.39 (≈ 1.01 µM) | 0.02 (≈ 0.0519 µM) | 3 | 0.1 (≈ 0.259 µM) | 1.2 | 12.5 (≈ 32.4 µM) | 0.78 (≈ 2.02 µM) | > 8 | > 50 |  | 11.2 | > 10 | > 50 | > 32 |  |
| Cc1c(N2CC[C@@H](NCCF)C2)c(F)cn2c(=O)c(C(=O)O)cc(C3CC3)c12 | 0.05 (≈ 0.128 µM) | 1.56 (≈ 3.99 µM) | 1.56 (≈ 3.99 µM) | 1.56 (≈ 3.99 µM) | 0.02 (≈ 0.0511 µM) |  | 0.1 (≈ 0.255 µM) | 4.4 | 25 (≈ 63.9 µM) | 0.39 (≈ 0.996 µM) | 8 | 30.7 | 2.1 | 9.6 | 34.1 | > 50 | > 32 |  |
| Cc1c(N2CCCC(NC3CC3)C2)c(F)cn2c(=O)c(C(=O)O)cc(C3CC3)c12 (stereo not given) | 0.05 (≈ 0.125 µM) | 3.1 (≈ 7.76 µM) | 0.2 (≈ 0.501 µM) | 0.39 (≈ 0.976 µM) | 0.01 (≈ 0.025 µM) |  | 0.05 (≈ 0.125 µM) | 2.8 | 25 (≈ 62.6 µM) | 1.56 (≈ 3.91 µM) | 1 | 2.5 | 0.4 | 2.1 | 8 | > 50 | > 32 |  |
| Cc1c(N2C[C@@H]3OCCN[C@@H]3C2)c(F)cn2c(=O)c(C(=O)O)cc(C3CC3)c12 | 0.1 (≈ 0.258 µM) | 6.2 (≈ 16 µM) | 0.78 (≈ 2.01 µM) | 1.56 (≈ 4.03 µM) | 0.002 (≈ 0.00516 µM) | 2.7 | 0.1 (≈ 0.258 µM) | > 5 | 100 (≈ 258 µM) | 0.78 (≈ 2.01 µM) |  |  |  |  |  |  |  | ED50 [18]: > 20 mg/kg; ED50 [6]: 4.8 mg/kg |
